Results published in ChEMBL document CHEMBL3774339, “Exploring Selective Inhibition of the First Bromodomain of the Human Bromodomain and Extra-terminal Domain (BET) Proteins” (J Med Chem, 2016).
One block for each compound: values may come before it.

How the values were obtained:
[1] = molecular target: Bromodomain testis-specific protein (Homo sapiens, UniProt Q58F21); assay: Inhibition of GST-tagged human BRDT bromodomain1 using H4KAc 5/8/12/16 peptide as substrate incubated overnight by HTRF assay
[2] = molecular target: Bromodomain-containing protein 4 (Homo sapiens, UniProt O60885); assay: Inhibition of GST-tagged human BRD4 bromodomain1 using H4KAc 5/8/12/16 peptide as substrate incubated overnight by HTRF assay
[3] = molecular target: Bromodomain-containing protein 3 (Homo sapiens, UniProt Q15059); assay: Inhibition of human BRD3 bromodomain2 using H4KAc 5/8/12/16 peptide as substrate incubated overnight by HTRF assay
Jurkat [4] = assay: Downregulation of c-Myc in human Jurkat cells assessed as expression level at 50 uM after 24 hrs by Western blot analysis; type: functional
Procedure, shortened: (§1)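 Jurkat cells exposed to different compound concentrations in 0.5% DMSO for 24 h. c-Myc detected on blots loaded with 50 μg protein.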

Homo sapiens [5] = organism: Homo sapiens; assay: Selectivity ratio of IC50 for GST-tagged human BRD3 bromodomain1 to IC50 for GST-tagged human BRD4 bromodomain1
[6] = molecular target: T1, ATPase family AAA domain-containing protein 2 (Homo sapiens, UniProt Q6PL18); assay: Inhibition of GST-tagged human ATAD2 using H4KAc 5/8/12/16 peptide as substrate incubated overnight by HTRF assay
T1 sequence (Q6PL18 whole entry): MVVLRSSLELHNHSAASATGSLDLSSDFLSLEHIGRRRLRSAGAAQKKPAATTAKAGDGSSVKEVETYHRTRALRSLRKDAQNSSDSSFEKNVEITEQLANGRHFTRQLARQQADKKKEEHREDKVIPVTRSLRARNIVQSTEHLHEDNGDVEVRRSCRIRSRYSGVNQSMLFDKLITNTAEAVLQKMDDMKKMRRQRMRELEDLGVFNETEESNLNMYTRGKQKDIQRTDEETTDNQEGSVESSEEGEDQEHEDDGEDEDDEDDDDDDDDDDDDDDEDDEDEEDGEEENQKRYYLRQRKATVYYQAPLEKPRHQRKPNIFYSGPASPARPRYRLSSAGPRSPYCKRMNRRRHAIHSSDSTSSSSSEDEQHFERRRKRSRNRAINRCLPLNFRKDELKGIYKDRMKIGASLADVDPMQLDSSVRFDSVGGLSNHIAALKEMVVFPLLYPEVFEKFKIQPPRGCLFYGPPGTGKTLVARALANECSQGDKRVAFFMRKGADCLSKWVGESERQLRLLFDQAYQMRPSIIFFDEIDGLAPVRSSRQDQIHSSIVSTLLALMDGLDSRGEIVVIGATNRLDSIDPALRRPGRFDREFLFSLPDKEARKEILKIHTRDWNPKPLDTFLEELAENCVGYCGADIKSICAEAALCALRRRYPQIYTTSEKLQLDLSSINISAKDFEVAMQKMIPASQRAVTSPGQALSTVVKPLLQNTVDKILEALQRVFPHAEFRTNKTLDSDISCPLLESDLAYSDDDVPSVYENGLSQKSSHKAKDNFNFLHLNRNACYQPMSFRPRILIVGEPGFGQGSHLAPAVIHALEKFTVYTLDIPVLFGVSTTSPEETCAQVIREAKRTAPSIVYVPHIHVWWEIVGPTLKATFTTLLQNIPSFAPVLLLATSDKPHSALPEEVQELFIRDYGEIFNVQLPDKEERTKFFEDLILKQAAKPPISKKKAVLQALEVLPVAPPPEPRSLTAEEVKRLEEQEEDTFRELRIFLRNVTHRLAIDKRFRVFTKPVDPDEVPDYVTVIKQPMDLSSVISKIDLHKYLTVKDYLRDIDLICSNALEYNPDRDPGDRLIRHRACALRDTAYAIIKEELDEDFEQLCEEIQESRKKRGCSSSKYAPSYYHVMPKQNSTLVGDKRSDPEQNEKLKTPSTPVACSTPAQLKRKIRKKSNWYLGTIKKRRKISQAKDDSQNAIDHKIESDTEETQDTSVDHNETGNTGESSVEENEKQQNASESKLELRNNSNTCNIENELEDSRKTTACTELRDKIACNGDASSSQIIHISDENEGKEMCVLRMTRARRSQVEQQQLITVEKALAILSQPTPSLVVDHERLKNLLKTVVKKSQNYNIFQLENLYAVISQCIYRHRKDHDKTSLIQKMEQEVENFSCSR

Homo sapiens [7] = organism: Homo sapiens; assay: Selectivity ratio of IC50 for GST-tagged human BRD2 bromodomain1 to IC50 for GST-tagged human BRD4 bromodomain1
Jurkat [8] = assay: Downregulation of c-Myc in human Jurkat cells assessed as expression level at 1 uM after 24 hrs by Western blot analysis; type: functional; procedure, shortened: as §1
Jurkat [9] = assay: Downregulation of c-Myc in human Jurkat cells assessed as expression level at 10 uM after 24 hrs by Western blot analysis; type: functional; procedure, shortened: as §1
Homo sapiens [10] = organism: Homo sapiens; assay: Selectivity ratio of IC50 for GST-tagged human BRDT bromodomain1 to IC50 for GST-tagged human BRD4 bromodomain1
Jurkat [11] = assay: Antiproliferative activity against human Jurkat cells after 72 hrs by Cell Titer-Glo luminescence assay; type: functional, cell-based
Procedure, shortened: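 Jurkat cell viability read across a range of compound concentrations after 72 h incubation at 37 °C. EC50 taken from the dose–response.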

Jurkat [12] = assay: Downregulation of c-Myc in human Jurkat cells assessed as expression level after 24 hrs by Western blot analysis; type: functional, cell-based; procedure, shortened: as §1

Bromodomain-containing protein 3, sequence (Q15059 whole entry): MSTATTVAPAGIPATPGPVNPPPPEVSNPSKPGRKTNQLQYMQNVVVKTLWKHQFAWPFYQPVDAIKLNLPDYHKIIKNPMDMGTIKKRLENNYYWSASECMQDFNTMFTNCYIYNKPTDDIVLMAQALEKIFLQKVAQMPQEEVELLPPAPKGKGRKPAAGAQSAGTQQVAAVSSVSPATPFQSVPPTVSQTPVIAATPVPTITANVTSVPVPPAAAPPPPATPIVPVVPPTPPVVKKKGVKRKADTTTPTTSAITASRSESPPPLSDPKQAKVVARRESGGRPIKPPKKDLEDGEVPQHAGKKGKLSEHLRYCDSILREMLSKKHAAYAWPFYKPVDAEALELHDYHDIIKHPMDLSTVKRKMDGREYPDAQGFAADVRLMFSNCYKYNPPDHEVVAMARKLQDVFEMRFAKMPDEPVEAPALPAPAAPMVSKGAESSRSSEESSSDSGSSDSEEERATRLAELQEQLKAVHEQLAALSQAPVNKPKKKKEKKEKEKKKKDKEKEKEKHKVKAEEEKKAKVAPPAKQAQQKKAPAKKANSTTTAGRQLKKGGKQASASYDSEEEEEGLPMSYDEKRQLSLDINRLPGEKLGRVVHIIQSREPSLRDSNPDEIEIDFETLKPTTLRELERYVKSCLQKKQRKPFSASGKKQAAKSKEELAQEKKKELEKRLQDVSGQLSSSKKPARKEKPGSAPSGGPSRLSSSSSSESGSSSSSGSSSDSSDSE

IC50 [1]: > 100 µM
SMILES: CCn1c(CSc2n[nH]c(N)n2)nc2c1c(=O)[nH]c(=O)n2Cc1ccc(Cl)cc1

IC50 [2]: > 50 µM
SMILES: CCCCn1c(=O)[nH]c(=O)c2c1nc(CSc1n[nH]c(N)n1)n2CC

IC50 [3]: 1.8 µM
SMILES: CCn1cnc2c1c(=O)[nH]c(=O)n2Cc1ccc(Cl)cc1

IC50 [1]: > 100 µM
Ratio IC50 (Homo sapiens [5]): > 10
IC50 [6]: > 100 µM
Ratio IC50 (Homo sapiens [7]): > 10
Ratio IC50 (Homo sapiens [10]): > 10
EC50 (Jurkat [11]): 27 µM
SMILES: CCCCc1c(C)nc2nc(SCc3nc4c(c(=O)[nH]c(=O)n4CCCC)n3CC)nn2c1C
Activity (Jurkat [4]): 3%
Activity (Jurkat [8]): 62%
Activity (Jurkat [9]): 98%
Activity (Jurkat [11]): Dose-dependent effect
Activity (Jurkat [12]): Dose-dependent effect
